ChEMBL document CHEMBL2146381, “Structure-activity relationship (SAR) study of ethyl 2-amino-6-(3,5-dimethoxyphenyl)-4-(2-ethoxy-2-oxoethyl)-4H-chromene-3-carboxylate (CXL017) and the potential of the lead against multidrug resistance in cancer treatment” (J Med Chem, 2012)

Experiments:
[1] = tested on: HL-60; experiment: Cytotoxicity against human HL60 cells assessed as cell viability after 48 hrs by celltiter-blue assay; format: functional, cell-based; settings: HL-60, 48 h
Method in brief: (§1)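 Tumour cell growth inhibition was measured in vitro, following the lab's established procedure. IC50 values are the mean of at least two independent experiments, each run in triplicate.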

[2] = tested on: K562; experiment: Cytotoxicity against human K562 cells assessed as cell viability after 48 hrs by celltiter-blue assay; format: functional, cell-based; settings: K562, 48 h; method in brief: as §1
[3] = tested on: CCRF-CEM; experiment: Cytotoxicity against human CCRF-CEM cells assessed as cell viability after 48 hrs by celltiter-blue assay; format: functional, cell-based; method in brief: as §1
[4] = tested on: HL-60; experiment: Ratio of IC50 for human HL60/MX2 cells to IC50 for human HL60 cells; format: functional
Method in brief: (§2)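 Each resistant subline and its matched parental line were tested in the same growth-inhibition assay, with IC50 taken as the mean of at least two independent experiments in triplicate. The MDR/parental IC50 ratio is reported as relative sensitivity: above 1 means resistance, below 1 means collateral sensitivity. Parental lines came from different sources for each resistant pair.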

[5] = tested on: HL-60; experiment: Ratio of IC50 for human HL60/ADR cells to IC50 for human HL60 cells; format: functional; method in brief: as §2
[6] = tested on: HL-60; experiment: Ratio of IC50 for daunorubicin-resistant human HL60 cells to IC50 for human HL60 cells; format: functional; method in brief: as §2
[7] = tested on: HL-60; experiment: Ratio of IC50 for doxorubicin-resistant human HL60 cells to IC50 for human HL60 cells; format: functional; method in brief: as §2
[8] = tested on: K562; experiment: Ratio of IC50 for doxorubicin-resistant human K562 cells to IC50 for human K562 cells; format: functional; method in brief: as §2
[9] = tested on: K562; experiment: Ratio of IC50 for human K562/HHT300 cells to IC50 for human K562 cells; format: functional; method in brief: as §2
[10] = tested on: CCRF-CEM; experiment: Ratio of IC50 for human CCRF-CEM/C2 cells IC50 for human CCRF-CEM cells; format: functional; method in brief: as §2
[11] = tested on: CCRF-CEM; experiment: Ratio of IC50 for human CCRF-CEM/VM-1-5 cells IC50 for human CCRF-CEM cells; format: functional; method in brief: as §2
[12] = tested on: CCRF-CEM; experiment: Ratio of IC50 for human CCRF-CEM/VLB100 cells IC50 for human CCRF-CEM cells; format: functional; method in brief: as §2

For `CCOC(=O)CC1C(C(=O)OCC)=C(N)Oc2ccc(-c3ccc(N)cc3)cc21` (racemic), which IC50 [1] is on record?
Its IC50 is 22.3 µM.

How did the IC50 [1] turn out when `COC(=O)CC1C(C(=O)OC)=C(N)Oc2ccc(-c3cc(OC)cc(OC)c3)cc21` (racemic) was run?
Its IC50 is 2.42 µM.

Which IC50 [1] does the source give for `C#CCOC(=O)CC1C(C(=O)OCC)=C(N)Oc2ccc(-c3cccc(N)c3)cc21` (racemic) here?
Its IC50 is 3.4 µM.

With `CCOC(=O)CC1C(C(=O)OCC)=C(N)Oc2ccc(-c3cccc(N)c3)cc21` (racemic) as the molecule, how does the IC50 [1] read?
Its IC50 is 20.2 µM.

Which IC50 [1] does the source give for `C#CCOC(=O)CC1C(C(=O)OCC)=C(N)Oc2ccc(-c3cccc(NC)c3)cc21` (racemic) here?
Its IC50 is 7.13 µM.

`C#CCOC(=O)CC1C(C(=O)OCC#C)=C(N)Oc2ccc(-c3cccc(NC)c3)cc21` (racemic) was tested. Which IC50 [1] did it give?
The IC50 was 0.88 µM.

For `C#CCOC(=O)CC1C(C(=O)OCC#C)=C(N)Oc2ccc(-c3ccc(NC)cc3)cc21` (racemic), which IC50 [1] is on record?
Its IC50 is 2.45 µM.

How did the IC50 [1] turn out when `C#CCOC(=O)CC1C(C(=O)OCC)=C(N)Oc2ccc(-c3ccc(NCC)cc3)cc21` (racemic) was run?
Its IC50 is 33 µM.

With `C#CCOC(=O)CC1C(C(=O)OCC#C)=C(N)Oc2ccc(-c3cccc(NCC)c3)cc21` (racemic) as the molecule, how does the IC50 [1] read?
The IC50 was 1.86 µM.

`COc1cc([C@@H]2c3cc4c(cc3[C@@H](O[C@@H]3O[C@@H]5CO[C@@H](C)O[C@H]5[C@H](O)[C@H]3O)[C@H]3COC(=O)[C@H]23)OCO4)cc(OC)c1O` [ETOPOSIDE] was tested. Which IC50 [1] did it give?
Its IC50 is 0.11 µM.

What about the IC50 [2] of the same molecule?
Its IC50 is 2.3 µM.

And the IC50 [3]?
The IC50 was 0.24 µM.

And the “Ratio IC50” value [4]?
Its value is 9.

And the “Ratio IC50” value [5]?
Its value is >10.

What about the “Ratio IC50” value [6] of the same molecule?
The value was >50.

What about the “Ratio IC50” value [7] of the same molecule?
The value was >200.

And the “Ratio IC50” value [8]?
Its value is >15.

What about the “Ratio IC50” value [9] of the same molecule?
The value was >1000.

What about the “Ratio IC50” value [10] of the same molecule?
Its value is 2.5.

What about the “Ratio IC50” value [11] of the same molecule?
The value was >50.

And the “Ratio IC50” value [12]?
The value was 8.6.

With `CCOC(=O)CC1C(C(=O)OCC)=C(N)Oc2ccc(-c3cncnc3)cc21` (racemic) as the molecule, how does the IC50 [1] read?
The IC50 was 37.9 µM.

Which results are given for `Nc1ccn([C@@H]2O[C@H](CO)[C@@H](O)[C@@H]2O)c(=O)n1` [CYTARABINE]?
IC50 [1]: 0.049 µM; IC50 [2]: 14 µM; IC50 [3]: 0.006 µM; Ratio IC50 [4]: 0.4; Ratio IC50 [5]: 0.1; Ratio IC50 [7]: 7.5; Ratio IC50 [8]: 1.5; Ratio IC50 [9]: 7; Ratio IC50 [10]: 4.1; Ratio IC50 [11]: 6.5; Ratio IC50 [12]: 1

`CCOC(=O)CC1C(C(=O)OC)=C(N)Oc2ccc(-c3cc(OC)cc(OC)c3)cc21` (racemic) was tested. Which IC50 [1] did it give?
The IC50 was 10.8 µM.

Which IC50 [1] does the source give for `CCOC(=O)CC1C(C(=O)OCC)=C(N)Oc2ccc(-c3ccncc3)cc21` (racemic) here?
Its IC50 is 10.2 µM.

Which IC50 [1] does the source give for `CCOC(=O)CC1C(C(=O)OCC)=C(N)Oc2ccc(-c3cccs3)cc21` (racemic) here?
Its IC50 is > 80 µM.

Which IC50 [1] does the source give for `C#CCOC(=O)CC1C(C(=O)OCC#C)=C(N)Oc2ccc(-c3cccc(NC(=O)CCl)c3)cc21` (racemic) here?
Its IC50 is 5.3 µM.

For `COc1cc(OC)cc(-c2ccc3c(c2)C(CC(=O)OCC2CO2)C(C(=O)OCC2CO2)=C(N)O3)c1` (racemic), which IC50 [1] is on record?
The IC50 was > 80 µM.

What does the source list for `CC(C)(C)c1ccc(NC(=S)N/N=C2\C(=O)Nc3ccccc32)cc1`?
IC50 [1]: 6.8 µM; IC50 [2]: 26.9 µM; IC50 [3]: 7.05 µM; Ratio IC50 [4]: 0.86; Ratio IC50 [5]: 0.47; Ratio IC50 [6]: 0.64; Ratio IC50 [7]: 1; Ratio IC50 [8]: 0.47; Ratio IC50 [9]: 0.43; Ratio IC50 [10]: 0.58; Ratio IC50 [11]: 2.1; Ratio IC50 [12]: 0.66

With `C#CCOC(=O)CC1C(C(=O)OCC#C)=C(N)Oc2ccc(-c3ccc(N(C)C)cc3)cc21` (racemic) as the molecule, how does the IC50 [1] read?
Its IC50 is 2.56 µM.

How did the IC50 [1] turn out when `C/C=C(/C)C(=O)O[C@H]1C(C)=C2[C@H]([C@@H]1OC(=O)CCCCCCC)[C@@](C)(OC(C)=O)C[C@H](OC(=O)CCC)[C@@]1(O)[C@H]2OC(=O)[C@@]1(C)O` [THAPSIGARGIN] was run?
Its IC50 is 0.007 µM.

What about the IC50 [2] of the same molecule?
The IC50 was 0.17 µM.

What about the IC50 [3] of the same molecule?
Its IC50 is 0.27 µM.

And the “Ratio IC50” value [4]?
The value was 0.02.

And the “Ratio IC50” value [5]?
The value was 1.

And the “Ratio IC50” value [6]?
Its value is >50.

What about the “Ratio IC50” value [7] of the same molecule?
Its value is >50.

What about the “Ratio IC50” value [8] of the same molecule?
The value was 4.2.

And the “Ratio IC50” value [9]?
Its value is >10.

And the “Ratio IC50” value [10]?
The value was 1.45.

What about the “Ratio IC50” value [11] of the same molecule?
Its value is 1.

And the “Ratio IC50” value [12]?
The value was 7.7.

How did the IC50 [1] turn out when `CCOC(=O)CC1C(C(=O)OCC)=C(N)Oc2ccc(-c3cccc(NC)c3)cc21` (racemic) was run?
The IC50 was 7.45 µM.

How did the IC50 [1] turn out when `CCOC(=O)CC1C(C(=O)OCC)=C(N)Oc2ccc(-c3cc(F)cc(F)c3)cc21` (racemic) was run?
Its IC50 is 35.9 µM.

For `CCOC(=O)CC1C(C(=O)OCC)=C(N)Oc2ccc(-c3ccc(F)cc3)cc21` (racemic), which IC50 [1] is on record?
The IC50 was 72.1 µM.
